Measured values reported in ChEMBL document CHEMBL1147349, “Bisamides from Aglaia species: structure analysis and potential to reverse drug resistance with cultured cells” (1993).
Converted amounts (≈) assume the structure as drawn.

Tests used:
Assay type in all cases: functional
[1] = Cytotoxicity against vinblastine-resistant human KBV1 cells by dose-response study in presence of 1 ug/ml vinblastine; settings: KB-V1, read-out: ED50 (the source's name)
Outline: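 The resistant KB-V1 line, normally kept in vinblastine (1 µg/ml), was exposed to the test compounds up to 20 µg/ml. Vinblastine at 1 µg/ml was present in the culture medium during treatment. The read-out was cell survival, expressed as ED50.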

LNCaP = assay: Cytotoxicity against human LNCAP cells; settings: read-out: ED50 (the source's name)
Outline: (§1)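 Human cancer cell lines were cultured with the test compounds at concentrations up to 20 µg/ml. The read-out was cell survival, expressed as ED50.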

[2] = Cytotoxicity against human Col1 cells; settings: read-out: ED50 (the source's name); outline: as §1
[3] = Cytotoxicity against human LUC1 cells; settings: read-out: ED50 (the source's name); outline: as §1
ZR-75-1 = assay: Cytotoxicity against human ZR-75-1 cells; settings: read-out: ED50 (the source's name); outline: as §1
HT-1080 = assay: Cytotoxicity against human HT1080 cells; settings: read-out: ED50 (the source's name); outline: as §1
A-431 = assay: Cytotoxicity against human A431 cells; settings: read-out: ED50 (the source's name); outline: as §1
[4] = Cytotoxicity against human BCA1 cells; settings: read-out: ED50 (the source's name); outline: as §1
SK-MEL-2 = assay: Cytotoxicity against human SK-MEL-2 cells; settings: read-out: ED50 (the source's name); outline: as §1
[5] = Cytotoxicity against vinblastine-resistant human KBV1 cells; settings: KB-V1, read-out: ED50 (the source's name)
Outline: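 KB-V1 cells are routinely maintained in vinblastine (1 µg/ml) to keep the drug-resistant phenotype. For this test they were cultured with the test compounds without vinblastine, at concentrations up to 20 µg/ml. The read-out was cell survival, expressed as ED50.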

KB = assay: Cytotoxicity against human KB cells; settings: read-out: ED50 (the source's name); outline: as §1

Structure (SMILES) | EC50 [1] | EC50 (LNCaP) | EC50 [2] | EC50 [3] | EC50 (ZR-75-1) | EC50 (HT-1080) | EC50 (A-431) | EC50 [4] | EC50 (SK-MEL-2) | EC50 [5] | EC50 (KB)
CC[C@H](C)C(=O)N[C@H]1CCCN1C(=O)/C=C/c1ccccc1 [ODORINE] | 6.4 µg/mL | > 20 µg/mL | > 20 µg/mL | > 20 µg/mL | > 20 µg/mL | > 20 µg/mL | > 20 µg/mL | > 20 µg/mL | > 20 µg/mL | > 20 µg/mL | > 20 µg/mL
CC[C@]1(O)C[C@@H]2CN(CCc3c([nH]c4ccccc34)[C@@](C(=O)OC)(c3cc4c(cc3OC)N(C)[C@H]3[C@@](O)(C(=O)OC)[C@H](OC(C)=O)[C@]5(CC)C=CCN6CC[C@]43[C@@H]65)C2)C1 [VINBLASTINE] | – | – | – | – | – | – | – | – | – | 2.6 µg/mL (≈ 3.21 µM) | 0.002 µg/mL (≈ 0.00247 µM)
CC[C@H](C)C(=O)N[C@@H]1CCCN1C(=O)/C=C/c1ccccc1 | 4.2 µg/mL | > 20 µg/mL | > 20 µg/mL | > 20 µg/mL | > 20 µg/mL | > 20 µg/mL | > 20 µg/mL | > 20 µg/mL | > 20 µg/mL | > 20 µg/mL | > 20 µg/mL
CC(C)C(=O)N[C@H]1CCCN1C(=O)/C=C/c1ccccc1 [PIRIFERINE] | 8.5 µg/mL | > 20 µg/mL | > 20 µg/mL | > 20 µg/mL | > 20 µg/mL | > 20 µg/mL | > 20 µg/mL | > 20 µg/mL | > 20 µg/mL | 10 µg/mL (≈ 34.9 µM) | > 20 µg/mL
O=C(/C=C/c1ccccc1)NCCCCNC(=O)c1ccccc1 [PYRAMIDATINE] | > 20 µg/mL | > 20 µg/mL | > 20 µg/mL | > 20 µg/mL | > 20 µg/mL | > 20 µg/mL | > 20 µg/mL | > 20 µg/mL | > 20 µg/mL | > 20 µg/mL | > 20 µg/mL
